Tested on: MS2 coat protein
Experiment: apparent Kd, MS2 coat protein; higher = weaker binding; RNA-MaP array; FMN 200 µM where present
Summary of the method: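 The apparent Kd is the median of filtered binding-curve fits, one per cluster, to green signal normalised to red-channel RNA signal and control-cluster median Fmax. The clusters were on Illumina sequencing chips, and stalled E. coli RNA polymerase had transcribed the designs on them. Titration used SNAP-549-labelled MS2 coat protein from 0.7 or 1.5 nM, doubling to 3 µM, without and then with constant ligand, in 100 mM Tris-HCl pH 7.5, 80 mM KCl, 4 mM MgCl2, BSA, DTT, yeast tRNA and Tween-20.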

[1] = designed as: ON switch for flavin mononucleotide, no ligand
[2] = ligand present: flavin mononucleotide, designed as: ON switch for flavin mononucleotide
[3] = designed as: OFF switch for flavin mononucleotide, no ligand
[4] = ligand present: flavin mononucleotide, designed as: OFF switch for flavin mononucleotide

Sequence | apparent Kd [1] | apparent Kd [2] | apparent Kd [3] | apparent Kd [4]
AAAAAAAAAACUCAGGAUAUAGAUAAUUGAACAUGAGGAUCACCCAUGUAGUGAAAAAAAAAAAAUUAGAAGGGAGGAAAAAAAAA | 67.8 nM | 58.8 nM | – | –
AAAAAAAAAAGACAGGAUAUACAAUAUAUUACAUGAGGAUCACCCAUGUUUUUUUUUUAAUUAAAGUAGAAGGGUCAAAAAAAAAA | 52.2 nM | 40 nM | – | –
AAAAAAAAAAGUCAGGAUAUACAAAUUUUUACAUGAGGAUCACCCAUGUUAAAGAAAAAAAAAAAGUAGAAGGGACAAAAAAAAAA | 25.1 nM | 14.9 nM | – | –
AAAAAAAAAUCUCAGGAUAUAGAUUAUAGAACAUGAGGAUCACCCAUGUAGUGAAAGAAGAAAAACUAGAAGGGAGGAAAAAAAAA | 100 nM | 66.6 nM | – | –
AAAAAAAGAUCACAGGAUAUACGAAAAAAAACAUGAGGAUCACCCAUGUAAAAAAAAAAAAAAAAGUAGAAGGGUGAUCCAAAAAA | 160 nM | 279 nM | – | –
AAAAAACAUGAGGAUCACCCAUGUCAAAAGACGUGAGGAUAUGUACAGACUUCGGUCUGUACAGAAGGCAUGUCAA | 30.1 nM | 16.5 nM | – | –
AAAAAACAUGAGGAUCACCCAUGUCGAAAGACAUGAGGAUAUGUGUGGAAACCAUACUAUACAGAAGGCAUAAAAA | 37.8 nM | 371 nM | – | –
AAAAAACAUGAGGAUCACCCAUGUCUUCGGACGUGAGGAUAUGUACAGACUUCGGUCUGUACAGAAGGCAUGUCAA | 212 nM | 25.9 nM | – | –
AAAAAACAUGAGGAUCACCCAUGUGAGGAUAUAGGAAAAAAAAAAAAAAAAAAAAAAACUAGAAGGCACAAAAA | – | – | 55.4 nM | 74.6 nM
AAAAAACAUGAGGAUCACCCAUGUGAGGAUAUCCAAAAGUCAAAGAAAAAGACGAAAAGGAGAAGGCACAAAAA | – | – | 72.8 nM | 84.8 nM
AAAAAACAUGAGGAUCACCCAUGUGAGGAUAUCCAAAAGUUAAAGAAAAAGACGAAAAGGAGAAGGCGCAAAAA | – | – | 109 nM | 82 nM
AAAAAACAUGAGGAUCACCCAUGUGAGGAUAUCUGUAUUCAAUCCUCGGAUUGAAUACAGAGAAGGCACAUGGG | – | – | 26.6 nM | 26.9 nM
AAAAAACAUGAGGAUCACCCAUGUGAGGAUAUGCAAAAAAAAAAAAAAAAAUAAAAAAGCAGAAGGCACAAAAA | – | – | 63.4 nM | 86.2 nM
AAAAACCGAGGAUAUACAUGAGGAUCACCCAUGUCAAAAAAAAAAAAAAAAAAAAAAGGUAGAAGGCGGAAAAA | – | – | 64.3 nM | 57.9 nM
AAAAACUAAGGAUAUACAUGAGGAUCACCCAUGUAAAAAAUGCAUGGGAAAACCUCAUGUAGAAGGUAGAAAAA | – | – | 20.6 nM | 17.2 nM
AAAAAGUCAGGAUAUAGCAAAGGUCACGAAAGUGACAAAGGCUAGAAGGGACAUGAGGAUCACCCAUGUAAAAA | – | – | 31 nM | 39.1 nM
AAAAAGUCAGGAUAUAUCAAAAAAAAAGAAAAAAAAAAAAGAUAGAAGGGACAUGAGGAUCACCCAUGUAAAAA | – | – | 50.9 nM | 42.1 nM
AAAAAGUCAGGAUAUGCGAAGGCGUCUGAUAGACGAGGCUAGCAGAAGGGACAUGAGGAUCACCCAUGUAAAGA | – | – | 27.2 nM | 55.1 nM
AAAAAGUCAGGAUAUUCGGAAGGGAAAGCGCAAACCCAACCGAAGAAGGGACAUGAGGAUCACCCAUGUAAAAA | – | – | 26.7 nM | 39 nM

Sequence | apparent Kd [1] | apparent Kd [2] | apparent Kd [3] | apparent Kd [4]
AAAAAGUGAGGAUAUACGGUGUGGAGUAGACACAACCAGACGUAGAAGGCACAUGAGGAUCACCCAUGUCCAAA | – | – | 24.1 nM | 21.4 nM
AAAAAGUGAGGAUAUGCUGCUCGUCACUUGCGUGAUGAGUAGCAGAAGGCACAUGAGGAUCACCCAUGUGGGAA | – | – | 82.6 nM | 170 nM
AAAACAUACCGAGGAUAUUCAUAUAAUAAAUAAACAUGAGGAUCACCCAUGUGGCGAAAGCCUAGGGAGAAGGCGGAAUGCUAA | 149 nM | 31.8 nM | – | –
AAAACAUGAGGAUCACCCAUGUAAAGAUCGGUUAAUAGAGGUGAGGAUAUACGAACUUAAAGGUAGUAGAAGGCACUGGGUACA | 47.1 nM | 35.5 nM | – | –
AAAACAUGAGGAUCACCCAUGUAAAGAUCGGUUGAUGAAGGUGAGGAUAUACAAAACUUUAUGGAGUAGAAGGCACUGGGUUGA | 109 nM | 59.3 nM | – | –
AAAACAUGAGGAUCACCCAUGUUUAGAUCGGUCGAUUGAGGUGAGGAUAUACUAAGUUAAGGCUGGUAGAAGGCACUGGGUACA | 62 nM | 43.6 nM | – | –
AAAACGAUGUGAGGAUAUCACCGCUGUGACGGCUGAGAAGGCACAUGAGGAUCACCCAUGUGCAGGCGUGUGUGGGUAAUCCUA | – | – | 109 nM | 94.8 nM
AAAACGUGAGGAUAUGCACCCACCAAGGUUUUUCGGGUACGACAUGAGGAUCACCCAUGUAGAAGGCACGCAAA | – | – | 27.6 nM | 21.2 nM
AAAAGACAUGAGGAUCACCCAUGUCAAAACAUAGGAGGAUAUGUCUUGAAAAAAGACUUGACAGAAGGCCUUUGUC | 17.9 nM | 15.8 nM | – | –
AAAAGACAUGAGGAUCACCCAUGUUAAGACGUGGGAGGAUAUGCAUGGCAAACAUGCUGUGCAGAAGGCCCGUGUC | 58.4 nM | 23.1 nM | – | –
AAAAGGCUAGGAUAUACAUGAGGAUCACCCAUGUGAGGGCACGGCCGGCGCGGGCCCGGUAGAAGGAGUCAAAA | – | – | 18.4 nM | 17.6 nM
AAAAGUAGAGGAUAUACAUGAGGAUCACCCAUGUAGAAAGGAAGUAUAUAUAUGGCGUGUAGAAGGCUGCAUGA | – | – | 34.5 nM | 32.2 nM
AAAAUGUAAGGAUAUGGCCGGGACCCAGGGUUUGGACCCGGCUAGAAGGUACAUGAGGAUCACCCAUGUAAGAA | – | – | 16.4 nM | 23 nM
AAAAUGUCAGGAUAUGCGAAGGCGUCUGACGGACGAGGAUUGCAGAAGGGACAUGAGGAUCACCCAUGUAAAAA | – | – | 54.5 nM | 138 nM
AAAAUUUAUUGAGGAUAUUCAUACACUGCAUACGGAGAAGGCAAACAAUCAUGAGGACAUGAGGAUCACCCAUGUUGUGACCAU | 18.9 nM | 15.8 nM | – | –
AAACAAAGGUGGAAACGGGAACCACAUGAGGAUCACCCAUGUAAGGAUAUCGACCAGCGGUGCGGCGAGAAGGUACAUAGGAAC | – | – | 20.3 nM | 29.7 nM
AAACACGGACAUGAGGAUCACCCAUGUGGCGAAAGCCUUGGGAGAAGGCCGUAUGCAAAGCAUACGGAGGAUAUCCAUACCGUG | 18.1 nM | 6.34 nM | – | –
AAACAUGUCCGAGGAUAUCUGAGAUUAUUUUCAAGAGAAGGCGGACAUGAGGAUCACCCAUGUCUCUCCUCAUCAACUCCAAAU | – | – | 8.61 nM | 54.5 nM
AAACAUGUCCGAGGAUAUCUGGAAACAUUUUCAAGAGAAGGCGGACAUGAGGAUCACCCAUGUCUCUCCUCAUCAACUACAAUU | – | – | 8.31 nM | 58.1 nM

Sequence | apparent Kd [1] | apparent Kd [2] | apparent Kd [3] | apparent Kd [4]
AAACAUGUCCGAGGAUAUCUGGAAACAUUUUCAAGAGAAGGCGGACAUGAGGAUCACCCAUGUCUCUCCUCAUCAACUACAUAU | – | – | 8.09 nM | 59.4 nM
AAACAUGUCCGAGGAUAUCUGGAAACAUUUUCAAGAGAAGGCGGACAUGAGGAUCACCCAUGUCUCUCCUCAUCAAGUCCAAGU | – | – | 8.47 nM | 46.2 nM
AAACAUGUCCGAGGAUAUCUGGAAACAUUUUCAAGAGAAGGCGGACAUGAGGAUCACCCAUGUCUCUCCUCAUCCACUACAAAU | – | – | 9.59 nM | 60.6 nM
AAACAUGUCCGAGGAUAUCUGGAAACUUUUUCAAGAGAAGGCGGACAUGAGGAUCACCCAUGUCUCUCCUCAUCAAAUCCAAGU | – | – | 7.94 nM | 50.3 nM
AAACCACAUGAGGAUCACCCAUGUGAGGAUAUGAUACUAUGUACUUCGGUACAUAGUAUCAGAAGGCAUAUGAA | – | – | 24.6 nM | 25.1 nM
AAACCGCAAGGAUAUUGUGGCGCUGACAUGAGGAUCACCCAUGUGGUGCUAGUCCCGCUGCGAGAAGGUGUGUAAA | – | – | 12.4 nM | 26.8 nM
AAACUGCCACAUGAGGAUCACCCAUGUAAAUAAAGUAUUUGGAGAAGGGCGAUAGCAAAGCUAUCGCAGGAUAUUCUCAGGCAG | 20.3 nM | 15.3 nM | – | –
AAAGAGUCAGGAUAUUCGUAUAGAGUAGCGCGACUCUAUACGAAGAAGGGACAUGAGGAUCACCCAUGUAAAAA | – | – | 28.1 nM | 45.6 nM
AAAGCAACAUGAGGAUCACCCAUGUAGGAUAUCGCUAUUGUAAUCAUGAAACAUGAUUACAAUAGCGAGAAGGACAUAUGCGGG | – | – | 42.5 nM | 45.2 nM
AAAGCACGAGGAUAUACAUGAGGAUCACCCAUGUAUAACCAACAUAGGUGAUCCUCAUGUAGAAGGCGUGCAAA | – | – | 18.6 nM | 18.4 nM
AAAGGACGAGGAUAUACAUGAGGAUCACCCAUGUAAAAAGCGUAGCAAAAGUGCUUAUGUAGAAGGCGUCCAAA | – | – | 21.9 nM | 59.2 nM
AAAGGACGAUUAGGAUAUUCGGUUCAAGGUAAAGAAGAAGGAAUCGUUCCAUACUUAACAUGAGGAUCACCCAUGUGGGUCUAG | – | – | 34.9 nM | 29.5 nM
AAAGUGUGAAGCAGGGUGCUACAUGAGGAUCACCCAUGUCGGAGAAGGGCGCCGUUUCGCAGGGUGUAGGAUAUCUGGCGUGCA | – | – | 132 nM | 109 nM
AAAUAAAACGAUCGGCGAUCCAUACAUGAGGAUCACCCAUGUAGAAGGCACUCUACAAAGUAGAGUGAGGAUAUACGAGAUCGA | – | – | 7.13 nM | 95.5 nM
AAAUAAACUAGCAUAAUAACCUCACAUGAGGAUCACCCAUGUCAGGAUAUCUGUCCUAAAAGGACAGAGAAGGGACGUGCUAGG | – | – | 5.68 nM | 6.95 nM
AAAUAGAAUGAGGAUAUCGUAUUAUAUUUAGUACGAGAAGGCAUUACAUGAGGAUCACCCAUGUUUUGUUGGGA | – | – | 21.8 nM | 57.9 nM
AAAUAGCGAGGAUAUACAUGAGGAUCACCCAUGUGGACUGAUGUCGCAUGUUUCAGUGGUAGAAGGUGCUCAAA | – | – | 136 nM | 299 nM
AAAUAGUUACAGAAGGGCAUUUAUAAUUAUCAUUACUCUUACUAUGUUUGCAGGAUAUGUUUAACAUGAGGAUCACCCAUGUAC | 20.4 nM | 14.1 nM | – | –

From the EternaBench riboswitch data
